Source: ChEMBL document CHEMBL1287755, “Design, synthesis and inhibition activity of novel cyclic peptides against protein tyrosine phosphatase A from Mycobacterium tuberculosis” (Bioorg Med Chem, 2010)

Key:
[1] = target: T1, Low molecular weight protein-tyrosine phosphatase A (Mycobacterium tuberculosis, UniProt P9WIA1); test: Inhibition of Mycobacterium tuberculosis recombinant protein tyrosine phosphatase A by Lineweaver-Burke plot analysis
T1 sequence (P9WIA1 whole entry): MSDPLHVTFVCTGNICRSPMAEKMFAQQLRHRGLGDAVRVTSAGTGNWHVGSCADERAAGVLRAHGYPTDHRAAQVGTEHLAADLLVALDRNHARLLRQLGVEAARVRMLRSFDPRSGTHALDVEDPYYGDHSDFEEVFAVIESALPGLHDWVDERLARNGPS
Method in brief: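 Recombinant wild-type MPtpA (purified, purity by SDS-PAGE, concentration from A280) held at 1 µM. Phosphatase activity measured at 25 °C in 0.1 M Tris, 0.15 M NaCl, 1 mM EDTA, pH 7.5, with pNPP substrate. p-Nitrophenol release read at 405 nm. Inhibitors added from methanol, final methanol ≤3% v/v. Inhibitor typically 10–50 µM, substrate 100–300 µM. Triplicate assays. Mode of inhibition from double-reciprocal plots. Ki taken from a plot of Km/Vmax versus [I].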

[2] = target: T2, Low molecular weight protein-tyrosine phosphatase A (Mycobacterium tuberculosis) (UniProt P9WIA1); test: Binding affinity to Mycobacterium tuberculosis recombinant protein tyrosine phosphatase A by circular dichroism spectral analysis
T2 sequence (whole entry): T1 sequence (P9WIA1 whole entry)
Method in brief: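 Far-UV CD of recombinant MPtpA at 25 °C in Tris buffer, 10 mm quartz cell. Spectra taken over 195–240 nm at 50 nm/min with 4 s response. Buffer blank containing the ligand subtracted. Protein:peptide ratio titrated from 2:1 up to 1:6. Changes followed at the α-helix minima, 208 and 222 nm, and a binding constant was derived from the titration.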

[3] = target: T2, Low molecular weight protein-tyrosine phosphatase A (Mycobacterium tuberculosis); test: Binding affinity to Mycobacterium tuberculosis recombinant protein tyrosine phosphatase A by fluorescence quenching assay
Method in brief: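 Intrinsic tryptophan fluorescence of MPtpA, held at 2 µM, recorded at 20 °C in a 10 mm quartz cuvette. Emission maximum at 340 nm followed during titration with the peptide, up to a 1:10 protein:peptide ratio. Data fitted to Stern–Volmer (F0/F = 1 + Ksv[Q]) and Scatchard plots to give quenching and binding constants.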

SMILES | Ki [1] | Kb [2] | Kb [3]
O=C1CC[C@H](C(=O)O)NC(=O)[C@@H]([C@@H](Nc2ccccc2)c2ccccc2)CN1 | 36.3 µM | 8.5 ×10⁴ /M | 8.89 ×10⁴ /M
O=C1CNC(=O)[C@H](Cc2ccc(O)cc2)NC(=O)[C@@H]([C@@H](Nc2ccccc2)c2ccccc2)CN1 | 8 µM | 1.2 ×10⁵ /M | 1.5 ×10⁵ /M
O=C1CNC(=O)CNC(=O)[C@@H]([C@@H](Nc2ccccc2)c2ccco2)CN1 | 215 µM | 2.95 ×10⁴ /M | 2.99 ×10⁴ /M
C[C@@H]1NC(=O)[C@H](C)NC(=O)[C@@H]([C@@H](Nc2ccccc2)c2ccccc2)CNC1=O | 220 µM | 1.1 ×10⁴ /M | 1 ×10⁴ /M
O=C1CNC(=O)[C@@H]([C@@H](Nc2ccccc2)c2ccccc2)CN1 | 140 µM | 3.6 ×10⁴ /M | 3.41 ×10⁴ /M
C[C@@H]1NC(=O)[C@H](C)NC(=O)[C@H](C)NC(=O)[C@@H]([C@@H](Nc2ccccc2)c2ccccc2)CNC1=O | 199 µM | 3.3 ×10⁴ /M | 3.27 ×10⁴ /M
O=C1CNC(=O)CNC(=O)[C@@H]([C@@H](Nc2ccccc2)c2ccccc2)CN1 | 85.5 µM | 4.7 ×10⁴ /M | 4.87 ×10⁴ /M
